Test results: ChEMBL document CHEMBL4265954, “Discovery of potent liver-selective stearoyl-CoA desaturase-1 (SCD1) inhibitors, thiazole-4-acetic acid derivatives, for the treatment of diabetes, hepatic steatosis, and obesity” (Eur J Med Chem, 2018)

Assays:
Rattus norvegicus [1] = assay: Ex vivo inhibition of SCD1 in high sucrose diet Sprague-Dawley rat liver treated orally for 6 hrs followed by incubation with [14C]stearoyl-CoA substrate for 10 mins by TLC assay; assay type: functional, organism-based
In short: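 Sprague-Dawley rats on a high sucrose diet, given oral 1 or 10 mg/kg. Liver, epididymal adipose and eyelid were taken 6 h later and homogenized. S9 SCD activity was measured by [14C]stearoyl-CoA conversion to oleate and quantified by AgNO3 TLC imaging. Result is % remaining activity versus control, mean ± SD, n=3.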

Cytochrome P450 2C19 = Cytochrome P450 2C19 (Homo sapiens, UniProt P33261); assay: Inhibition of CYP2C19 (unknown origin); assay type: ADME
Cytochrome P450 2C19, sequence (P33261 whole entry): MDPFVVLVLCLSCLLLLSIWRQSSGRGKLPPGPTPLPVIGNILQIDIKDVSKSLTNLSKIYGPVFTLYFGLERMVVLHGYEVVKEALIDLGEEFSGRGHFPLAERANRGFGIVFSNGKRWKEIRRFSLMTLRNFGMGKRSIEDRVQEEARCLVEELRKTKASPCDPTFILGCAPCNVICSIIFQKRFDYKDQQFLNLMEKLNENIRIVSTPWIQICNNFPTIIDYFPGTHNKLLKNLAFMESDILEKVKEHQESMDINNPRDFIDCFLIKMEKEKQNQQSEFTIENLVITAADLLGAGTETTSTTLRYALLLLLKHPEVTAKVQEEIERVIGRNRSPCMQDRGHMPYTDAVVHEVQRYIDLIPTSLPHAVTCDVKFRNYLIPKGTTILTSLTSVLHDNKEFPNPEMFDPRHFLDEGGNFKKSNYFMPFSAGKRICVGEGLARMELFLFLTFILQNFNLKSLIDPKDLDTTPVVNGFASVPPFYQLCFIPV

Mus musculus = assay: Antiobesity activity in high fat diet fed C57BL/6J mouse assessed as reduction in diet-induced body weight gain at 10 mg/kg, po administered as diet mixture for 43 days relative to control; assay type: functional; set-up: scale not given: the % may be the effect or the level left
In short: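 C57BL/6J mice, individually housed, fed HFD for one month, then given HFD admixed with drug (0.0040% for 3 mg/kg/day, 0.0133% for 10 mg/kg/day) for 43 days, from 10 to 16 weeks of age. Chow-fed normal group as control. Body weight measured every 3–4 days. Mean ± SD, n=5–8. Dunnett's test versus HFD control.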

Cytochrome P450 1A2 = molecular target: T1, Cytochrome P450 1A2 (Homo sapiens, UniProt P05177); assay: Inhibition of CYP1A2 (unknown origin); assay type: ADME
T1 sequence (P05177 whole entry): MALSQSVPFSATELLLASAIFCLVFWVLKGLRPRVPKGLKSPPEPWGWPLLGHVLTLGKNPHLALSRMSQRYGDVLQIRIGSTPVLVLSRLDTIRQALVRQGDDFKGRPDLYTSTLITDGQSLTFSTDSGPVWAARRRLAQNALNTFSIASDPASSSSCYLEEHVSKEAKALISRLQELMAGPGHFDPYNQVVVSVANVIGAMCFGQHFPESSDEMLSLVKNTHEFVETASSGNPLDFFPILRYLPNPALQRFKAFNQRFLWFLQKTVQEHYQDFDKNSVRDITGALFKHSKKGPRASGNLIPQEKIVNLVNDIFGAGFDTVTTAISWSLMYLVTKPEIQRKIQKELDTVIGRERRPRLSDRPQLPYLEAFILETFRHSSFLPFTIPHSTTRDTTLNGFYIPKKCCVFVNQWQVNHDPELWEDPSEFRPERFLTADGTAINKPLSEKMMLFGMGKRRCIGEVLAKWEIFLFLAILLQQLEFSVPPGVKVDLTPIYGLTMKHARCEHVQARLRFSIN

Rattus norvegicus [2] = assay: Toxicity in Sprague-Dawley rat assessed as loss of fur at 1000 mg/kg, po once daily for 2 weeks measured from day 9 of administeration; assay type: organism-based; conditions: in vivo, 336 h
In short: (§1)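 Male Sprague Dawley rats, 6 weeks old (5 per group), were dosed orally once daily for 2 weeks at 100 or 1000 mg/kg as a suspension in 0.5% methylcellulose; controls received vehicle. Readouts: clinical observations, body weight, food consumption, ophthalmoscopy in week 2, and terminal necropsy, hematology, clinical chemistry, organ weights and histopathology. Plasma levels were measured 24 h post-dose on days 1, 5 and 10.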

[3] = Apparent permeability of the compound in human Caco2 cells; assay type: ADME, cell-based; conditions: Caco-2
Cytochrome P450 2C9 = Cytochrome P450 2C9 (Homo sapiens, UniProt P11712); assay: Inhibition of CYP2C9 (unknown origin); assay type: ADME
Cytochrome P450 2C9, sequence (P11712 whole entry): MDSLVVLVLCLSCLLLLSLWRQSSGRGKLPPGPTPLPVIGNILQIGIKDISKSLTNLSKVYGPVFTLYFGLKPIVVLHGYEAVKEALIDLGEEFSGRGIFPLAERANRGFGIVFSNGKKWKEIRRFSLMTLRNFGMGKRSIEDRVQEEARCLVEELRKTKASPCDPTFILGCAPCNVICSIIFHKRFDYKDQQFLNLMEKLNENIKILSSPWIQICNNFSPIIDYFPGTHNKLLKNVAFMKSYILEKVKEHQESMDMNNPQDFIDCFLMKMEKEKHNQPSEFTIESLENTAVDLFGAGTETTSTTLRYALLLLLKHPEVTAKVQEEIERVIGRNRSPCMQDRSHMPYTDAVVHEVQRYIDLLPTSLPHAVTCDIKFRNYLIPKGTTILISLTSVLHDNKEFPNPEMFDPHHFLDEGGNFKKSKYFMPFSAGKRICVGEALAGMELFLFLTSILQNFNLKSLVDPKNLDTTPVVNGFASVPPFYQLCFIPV

[4] = Metabolic stability in rat liver S9 fraction after 1 hr; assay type: ADME, subcellular; conditions: read-out: Stability
Rattus norvegicus [5] = assay: Toxicity in Sprague-Dawley rat at 100 mg/kg, po once daily for 2 weeks; assay type: organism-based; conditions: in vivo, 336 h; in short: as §1
[6] = Drug uptake in high sucrose diet Sprague-Dawley rat liver at 10 mg/kg, po treated after 6 hrs; assay type: ADME, organism-based; conditions: read-out: Drug uptake
In short: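 Sprague-Dawley rats on a high sucrose diet, given a single oral 10 mg/kg dose. Plasma, liver and eyelid drug concentrations were measured 6 h later, n=3. Liver/eyelid ratio was taken from the tissue concentrations.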

[7] = AUC (0 to infinity) in C57BL/6J mouse at 10 mg/kg, po; assay type: ADME, organism-based; set-up: dose 10 mg/kg, time infinity, route oral; conditions: in vivo
[8] = AUC (0 to infinity) in Sprague-Dawley rat at 10 mg/kg, po; assay type: ADME, organism-based; set-up: dose 10 mg/kg, route oral, time infinity; conditions: in vivo

CCCCc1ccccc1NCc1ccc(C(=O)Nc2nc(CC(=O)O)cs2)s1
inhibition (Rattus norvegicus [1]): Dose-dependent effect | IC50 (Cytochrome P450 2C19): > 50 µM | Activity (Mus musculus): 6% | IC50 (Cytochrome P450 1A2): > 50 µM | Activity (Rattus norvegicus [2]): Toxic | Papp [3]: 43.6 ×10⁻⁶ cm/s | IC50 (Cytochrome P450 2C9): > 50 µM | remaining at 1 h [4]: 87% | Activity (Rattus norvegicus [5]): Non-Toxic | concentration at 6 h [6]: 1000 nM | AUC(0-inf) [7]: 10.2 µM·h | AUC(0-inf) [8]: 16.5 µM·h
